Assay results from different studies.
Lines come from different studies, so protocols differ.
Target: Protein kinase C alpha type (PRKCA, Homo sapiens, UniProt P17252)

| Compound | test | setting | endpoint | value |
| --- | --- | --- | --- | --- |
| Cc1ccc(Nc2nccc(N(C)c3ccc4c(C)n(C)nc4c3)n2)cc1S(N)(=O)=O | enzyme activity, inhibitor | 10 µM | inhibition | 10% |
| COc1cc(Nc2cnc(C#N)c(O[C@H](C)CN(C)C)n2)ncc1-c1cnn(C)c1 | enzyme activity, inhibitor, radiometric | 1 µM | remaining activity | 115% |
| COc1cc(/C=C/C(=O)CC(=O)/C=C/c2ccc(O)c(OC)c2)ccc1O | enzyme activity, inhibitor | 1 µM | activity vs control | 106% |
| Cc1ccc(-n2nc(C(C)(C)C)cc2NC(=O)Nc2ccc(OCCN3CCOCC3)c3ccccc23)cc1 | enzyme activity, inhibitor | 10 µM | inhibition | 9% |
| COc1cc2ncnc(Nc3ccc(Oc4ccccc4)cc3C)c2cc1OC | enzyme activity, inhibitor | 1 µM | inhibition | 6% |
| Oc1cccc(-c2nc(N3CCOCC3)c3oc4ncccc4c3n2)c1 | enzyme activity, inhibitor | 10 µM | remaining activity | 93% |
| CN(C)CCCn1cc(C2=C(c3c[nH]c4ccccc34)C(=O)NC2=O)c2ccccc21 | cell-free assay | 0.5 µM | remaining signal | 6.27% |
| O=C(Nc1cnn(-c2csc(C(=O)NC3COC3)c2)c1)Nc1ccccc1Cl | enzyme activity, inhibitor | 5 µM | remaining activity | 101% |
| Cc1cc(NC(=O)c2cccc3cc(-c4cccc5[nH]nc(N)c45)ccc23)ccc1F | enzyme activity, inhibitor | 0.1 µM | activity vs control | 95% |
| CC(C)(C)c1nc2c(s1)c1nc(N)ncc1c1ccc(NS(=O)(=O)c3c(F)cccc3F)c(F)c12 | enzyme activity, inhibitor, radiometric | 1 µM | remaining activity | 107% |
| Cc1sc(C(=O)NC2COC2)cc1-n1cc(NC(=O)Nc2c(F)cccc2Cl)cn1 | enzyme activity, inhibitor | 10 µM | remaining activity | 95.9% |
| N#CCCc1ccc2c(c1)-c1[nH]c3ccc([N+](=O)[O-])cc3c1CC(=O)N2 | cell-free assay | 0.5 µM | remaining signal | 80.9% |
| FC(F)(F)Oc1cccc(-c2cnc3ccc(-c4ccncc4)nn23)c1 | enzyme activity, inhibitor, radiometric | 1 µM | activity vs control | 96% |
| CCN(CC)CCNC(=O)c1c(C)[nH]c(/C=C2\C(=O)Nc3ccc(F)cc32)c1C | enzyme activity, inhibitor | 0.1 µM | remaining activity | 101% |
| CCCS(=O)(=O)Nc1ccc(F)c(C(=O)c2c[nH]c3ncc(-c4ccc(Cl)cc4)cc23)c1F | enzyme activity, inhibitor | 1 µM | inhibition | < 10% |
| CC(C)(O)[C@H]1CC[C@H](Nc2ccc3ncc(-c4cccc(C(F)(F)F)c4)n3n2)CC1 | enzyme activity, inhibitor | 1 µM | remaining activity | 69.5% |
| Cc1cnc(NC2CCOCC2)nc1-n1cnc(C(=O)NC(CN)c2cc(F)cc(Cl)c2)c1 (stereo not shown) | enzyme activity, inhibitor, radiometric | 1 µM | remaining activity | 100% |
| Cc1ccc(C(=O)NCc2ccsc2)cc1C#Cc1cn(C(C)C)c2ncnc(N)c12 | enzyme activity, inhibitor | 1 µM | activity vs control | 92% |
| O=C1Nc2ccc(Cl)cc2C1=Cc1cc(Cl)c(O)c(Cl)c1 | cell-free assay | 0.5 µM | remaining signal | 105% |
| Cc1[nH]c(/C=C2\C(=O)Nc3ccc(F)cc32)c(C)c1C(=O)N[C@H]1CCN(C(=O)N(C)C)C1 | enzyme activity, inhibitor | 1 µM | remaining activity | 106% |
| FC(F)c1nc2ccccc2n1-c1nc(N2CCOCC2)nc(N2CCOCC2)n1 | enzyme activity, inhibitor | 10 µM | remaining activity | 86% |
| O=C(CSc1nc2nccnc2c(=O)n1CCc1ccccc1)Nc1nccs1 | enzyme activity, inhibitor | 10 µM | inhibition | 15% |
